Experimental data as given in ChEMBL document CHEMBL4219056 (Bioorg Med Chem, 2018).
Calls of active or inactive are those of the source. The calls are words filed in the database; no cut-off is given here.

Experiments:
[1] = target: Free fatty acid receptor 1 (Homo sapiens, UniProt O14842); assay: Agonist activity at human FFA1 expressed in CHO cells assessed as increase in intracellular Ca2+ flux by Fluo-4 dye based FLIPR assay; format: functional, cell-based
How it was run: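 Stable human FFA1 CHO cells were seeded at 15 K cells/well and held 16 h at 37 °C in 5% CO2, then washed with HBSS. Ca2+ flux was read after graded compound addition. Response was scaled between vehicle and 10 µM γ-linolenic acid. EC50 is the mean of three independent determinations.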

[2] = Lipophilicity, log D of the compound at 100 uM at pH 7.4 after 24 hrs by HPLC method; format: physicochemical; conditions: buffer
How it was run: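 Shake-flask method: 10 mM DMSO stock was added to equal volumes of 0.01 M phosphate buffer pH 7.4 and 1-octanol, giving 100 µM final. Vials were shaken 24 h at 700 rpm, then left 1 h to separate. The octanol phase was diluted ×10 and both phases were run on HPLC. Injections were in duplicate; three independent experiments were run.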

[3] = system: Mus musculus; assay: Antidiabetic activity in ICR mouse assessed as reduction in blood glucose AUC (0 to 120 mins) at 40 mg/kg, po dosed 30 minutes prior to glucose challenge by OGTT relative to control; format: functional
How it was run: (§1)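 Fasting male ICR mice (10 weeks, 18-22 g) got a single oral dose in 0.5% carboxymethyl cellulose. Oral glucose (30% solution, 3 g/kg) followed 30 min later. Blood glucose was sampled at -30, 0, 15, 30, 60 and 120 min.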

[4] = AUC (0 to 24 hrs) in fasted Sprague-Dawley rat at 3 mg/kg, po administered as single dose by LC-PDA-MS/MS analysis; format: ADME, organism-based; parameters: dose 3 mg/kg, time < 24 hr, route oral; conditions: in vivo
How it was run: (§2)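 Male SD rats (8 weeks, 180-200 g) were fasted 12 h and dosed once orally at 3 mg/kg, suspended in 0.5% methylcellulose, n = 4 per group. Tail-vein blood was drawn at 5, 15, 30 and 45 min and at 1, 2, 4, 6, 8, 12, 18 and 24 h. Plasma was stored at -20 °C. Methanol precipitation with internal standard preceded LC-PDA-MS/MS. Values are mean ± SD.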

[5] = Half life in fasted Sprague-Dawley rat at 3 mg/kg, po administered as single dose by LC-PDA-MS/MS analysis; format: ADME, organism-based; conditions: in vivo; how it was run: as §2
[6] = Plasma clearance in fasted Sprague-Dawley rat at 3 mg/kg, po administered as single dose measured up to 24 hrs by LC-PDA-MS/MS analysis; format: ADME, organism-based; how it was run: as §2
[7] = system: Mus musculus; assay: Antidiabetic activity in ICR mouse assessed as reduction in blood glucose AUC (0 to 120 mins) at 20 mg/kg, po dosed 30 minutes prior to glucose challenge by OGTT relative to control; format: functional; parameters: scale not given: the % may be the effect or the level left; how it was run: as §1
[8] = Cmax in fasted Sprague-Dawley rat at 3 mg/kg, po administered as single dose by LC-PDA-MS/MS analysis; format: ADME, organism-based; parameters: dose 3 mg/kg, route oral; conditions: in vivo; how it was run: as §2

Sequence of Free fatty acid receptor 1 (O14842 whole entry): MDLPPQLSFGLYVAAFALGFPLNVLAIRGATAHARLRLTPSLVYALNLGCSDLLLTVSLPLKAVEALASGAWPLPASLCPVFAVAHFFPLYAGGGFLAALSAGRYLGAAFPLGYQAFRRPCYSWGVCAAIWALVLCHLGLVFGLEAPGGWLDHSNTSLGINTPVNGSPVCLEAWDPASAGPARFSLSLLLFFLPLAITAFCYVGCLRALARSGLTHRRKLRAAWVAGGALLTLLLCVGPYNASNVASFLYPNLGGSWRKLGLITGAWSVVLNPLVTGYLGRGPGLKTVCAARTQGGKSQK

Row | SMILES | EC50 [1] | logD at 24 h, 100 µM [2] | Activity [3] | further results
1 | Cc1ccsc1-c1cccc(COc2ccc3c(c2)OCC3CC(=O)O)c1 (stereo unspecified) | 157 nM | – | – | –
2 | Cc1nn(C)c(C)c1-c1cccc(COc2ccc3c(c2)OCC3CC(=O)O)c1 (stereo unspecified) | 104 nM | – | – | –
3 | Cc1ccc(-c2c(C)noc2C)cc1COc1ccc2c(c1)OCC2CC(=O)O (stereo unspecified) | 53.7 nM | 2.07 | – | –
4 | [2H]C([2H])(Cc1ccc(OCc2cccc(-c3c(C)noc3C)c2)cc1F)C(=O)O | 45.7 nM | – | – | –
5 | Cc1noc(C)c1-c1cc(COc2ccc3c(c2)OCC3CC(=O)O)ccc1Cl (stereo unspecified) | 18.6 nM | 1.96 | Active | –
6 | Cc1noc(C)c1-c1ccc(Cl)c(COc2ccc3c(c2)OCC3CC(=O)O)c1 (stereo unspecified) | 39.7 nM | 2.13 | Active | –
7 | Cc1cc(OCCCS(C)(=O)=O)cc(C)c1-c1cccc(COc2ccc3c(c2)OC[C@H]3CC(=O)O)c1 | – | – | – | AUC(0-t) at 24 h [4]: 79.5 µg·h/mL; half-life [5]: 4.29 h; CL/F [6]: 0.618 mL/min/kg; Activity [7]: 37.5%; Cmax [8]: 6460 ng/mL
8 | Cc1noc(C)c1-c1cc(COc2ccc3c(c2)OC[C@H]3CC(=O)O)ccc1Cl | 7.9 nM | 1.93 | 26.2% | AUC(0-t) at 24 h [4]: 142 µg·h/mL; half-life [5]: 4.65 h; CL/F [6]: 0.308 mL/min/kg; Cmax [8]: 14100 ng/mL
9 | [2H]C([2H])(Cc1ccc(OCc2cccc(-c3c(C)noc3C)c2)cc1)C(=O)O | 38.4 nM | 1.83 | – | –
10 | Cc1noc(C)c1-c1cccc(COc2ccc(CCC(=O)O)cc2)c1 | – | – | – | Activity ([3]; tested as the 2H-labelled form): Active
11 | Cc1noc(C)c1-c1cccc(COc2ccc3c(c2)OCC3CC(=O)O)c1 (stereo unspecified) | 27.5 nM | 1.57 | Active | –
12 | Cc1ccc(C)n1-c1cccc(COc2ccc3c(c2)OCC3CC(=O)O)c1 (stereo unspecified) | 53.6 nM | 3.95 | – | –
